# Compounds with a hit are over-represented: about 1.5% of the library has one in this group of screens.
# Hsp70 act: Hsp70 transcriptional activation, primary screen; AID 1203; HeLa Hsp70 promoter luciferase reporter, luminescence; scaled: vehicle 0, proteasome-inhibitor control 100%; 0.04% of 200,000 active; activation, % at 10 µM;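 active = activation above the mean across all tested compounds plus 3 SD, cutoff set per campaign, cut at about 5.5% in these data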;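 also: 100% = MG132 at 30 µM as the positive control and 0% = DMSO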
# PP1 counter: counter-screen for PP5 inhibitors: inhibitors of human PP1-alpha. purified PP1alpha, OMFP fluorescence. AID 2235. inhibition, % at 6.7 µM. P62136. 0.9% of 320,000 active;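 active = inhibition above the mean inhibition of all tested compounds plus 3 SD, computed separately for each screening campaign, cut at about 15% in these data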
# RBBP9 inh: blocks human serine hydrolase RBBP9 | recombinant RBBP9, FP-Rh probe fluorescence polarization | inhibition, % at 7.94 µM | 0.2% of 220,000 active;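 active = inhibition above the campaign mean of all tested compounds plus 3 SD, cut at about 14% in these data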;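 also: plate controls were DMSO wells with RBBP9 for no effect and wells lacking RBBP9 protein for full effect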
#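 Measured by – fluorescence polarization · Test system – RBBP9 protein · Input – 2.5 µM RBBP9 dispensing solution, before mixing · Measure – percent inhibition from mP, scaled between DMSO and no-protein wells · Benchmarks – DMSO-treated enzyme wells and wells lacking RBBP9 · Times – preincubation 30 min plus labeling 45 min at 25 °C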
# PP5 primary: blocks human protein phosphatase 5 activity; purified PP5c, OMFP substrate fluorescence; inhibition, % at 6.7 µM; 0.18% of 320,000 active;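 active = inhibition above the campaign's mean inhibition across all tested compounds plus 3 SD, cut at about 9.5% in these data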;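 also: 0% = DMSO only and 100% = 100 µM cantharidin control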
# PKD1 inh: inhibitors of human PKD1 kinase. inhibition, % (test concentration not listed). 0.056% of 200,000 active. AID 797. Q15139. PKD1 kinase fluorescence polarization assay; in the data active = inhibition above about 50%
# p97 inhibitor: inhibitors of human p97 ATPase | 0.42% of 220,000 active | inhibition, % at 8 µM | AID 1481 | P55072 | recombinant p97 ATPase, Kinase-Glo ATP luminescence, 3 h; in the data active = inhibition above about 15%;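 also: 0% = DMSO vehicle and 100% = wells lacking enzyme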
# Target sequence (P55072 whole entry, looked up): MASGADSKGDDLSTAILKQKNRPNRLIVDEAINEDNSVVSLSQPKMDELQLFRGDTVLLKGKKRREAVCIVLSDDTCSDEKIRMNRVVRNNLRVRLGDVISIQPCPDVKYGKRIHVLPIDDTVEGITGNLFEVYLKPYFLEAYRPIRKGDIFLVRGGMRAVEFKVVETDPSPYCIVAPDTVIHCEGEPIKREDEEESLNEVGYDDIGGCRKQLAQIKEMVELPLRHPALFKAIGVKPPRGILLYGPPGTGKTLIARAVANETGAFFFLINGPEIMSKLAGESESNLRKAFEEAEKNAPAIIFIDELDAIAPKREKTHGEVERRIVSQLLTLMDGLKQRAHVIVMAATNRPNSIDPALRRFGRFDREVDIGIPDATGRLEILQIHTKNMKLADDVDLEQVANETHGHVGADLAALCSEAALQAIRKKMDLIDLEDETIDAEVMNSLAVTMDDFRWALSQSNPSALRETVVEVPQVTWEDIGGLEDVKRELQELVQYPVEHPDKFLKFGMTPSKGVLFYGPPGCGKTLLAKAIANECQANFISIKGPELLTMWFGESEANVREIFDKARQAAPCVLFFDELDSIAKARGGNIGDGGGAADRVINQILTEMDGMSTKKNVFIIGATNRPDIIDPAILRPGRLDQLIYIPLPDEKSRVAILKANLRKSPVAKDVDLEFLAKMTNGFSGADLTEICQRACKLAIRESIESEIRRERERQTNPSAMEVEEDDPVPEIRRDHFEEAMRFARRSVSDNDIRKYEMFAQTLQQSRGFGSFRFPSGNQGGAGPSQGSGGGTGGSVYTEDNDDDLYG
# PP5 conf: PP5 (human) inhibition, confirmation. 22% of 460 active. Purified PP5, fluorogenic phosphatase substrate, fluorescence. inhibition, % at 6.7 µM. shares compounds with PP5 primary. AID 2331; in the data active = inhibition above about 9.5%
# PP1 inh counter: counter-screen for PP5 inhibitors: human PP1 phosphatase inhibition. PP1 enzyme, fluorescent phosphatase substrate. shares compounds with PP5 primary. inhibition, % at 6.7 µM. 4% of 460 active; in the data active = inhibition above about 16%
# * marks the source's active call; other numbers are inactive results; x = no result shown.
SMILES,Hsp70 act,PP1 counter,RBBP9 inh,PP5 primary,PKD1 inh,p97 inhibitor,PP5 conf,PP1 inh counter
COc1cc(Cc2nccc3cc(OC)c(OC)cc23)c(NC(C)=O)cc1OC,x,-5,x,0,x,x,x,x
CCOc1cc(N2CCOCC2)c(OCC)cc1NC(=O)C1=COCCO1,x,-2,x,3,x,x,x,x
CCOc1ccc(N=C/C=C/c2ccccc2)c(O)c1,x,7,-5,9.9*,x,4,1,0
O=C(CCN1CCN(CCO)CC1)Nc1ccc(OCc2ccccc2)cc1,0,-5,-3,10*,-7,-2,-2,-3
O=[N+]([O-])c1ccc(N(c2ccccc2)c2ccccc2)cc1,0,-2,-1,9.9*,-7,1,-2,-1
O=C1CC(N2CCN(c3ccccc3)CC2)C(=O)N1c1cccc(Cl)c1 (stereo unspecified),x,-1,x,-1,x,x,x,x
O=C(COCC(=O)Nc1cccc(C(F)(F)F)c1)Nc1cccc(C(F)(F)F)c1,0,8,-12,10*,-1,2,10*,10
CNc1nc(-c2c(C)n(C)c3ccc(OC)cc23)cs1,x,6,x,3,x,x,x,x
O=C(c1ccccc1)N1CCc2ccccc21,0,-5,-2,1,4,-4,x,x
NS(=O)(=O)c1ccc(CCNC(=O)c2cc3ccccc3s2)cc1,x,7,x,-7,x,x,x,x
Cc1ccc(OC(F)F)c(NC(=O)Nc2cccc(C(F)(F)F)c2)c1,0,0,-17,13*,6,-2,5,3
CCCCN1C(=O)C(=O)NC[C@@H]1CCCCN,x,0,x,2,x,x,x,x
Clc1ccc(-c2cn(-c3ccc(Cl)cc3)c3[n+]2CCCCC3)cc1,x,-1,-5,0,x,1,x,x
C=C(C)CSC1=C(C#N)C(c2ccsc2)CC(=O)N1 (stereo unspecified),0,-1,5,11*,-9,5,-5,-4
COc1ccc(C(=O)Nc2ccc(S(=O)(=O)NC(C)=O)cc2)cc1,0,-1,-3,12*,-4,-7,-7,-5
CCOc1cc(/C=C/C(=O)OCC(=O)NC2CCS(=O)(=O)C2)ccc1OCc1ccccc1 (stereo unspecified),0,1,-11,1,-1,2,x,x
Cn1ccnc1C(=O)c1ccc(S(=O)(=O)N2CCCC2)cc1,0,-6,0,-1,0,4,x,x
COc1cccc(-c2ccc(=O)n(CC(=O)Nc3ccc(S(=O)(=O)NCC(C)C)cc3)n2)c1,0,-4,-8,5,-8,-4,x,x
N#Cc1sc(=O)[nH]c1Cl,x,5,x,1,x,x,x,x
COc1ccc(-c2cn(-c3ccc(Cl)cc3)c3[n+]2CCCCC3)cc1,x,3,-2,19*,x,11,-2,-3
COc1ccc(-c2[nH]ncc2CNC(C)c2cn(C)nc2C)c(F)c1 (stereo unspecified),0,3,-2,4,-4,-1,x,x
CCOc1ccc(NC(=O)c2ccccc2OCC(=O)c2ccc(C)cc2)cc1,0,5,-5,9.8*,-6,-4,2,-2
COc1cccc(CNC(=O)C2CCN(S(=O)(=O)c3ccccc3)CC2)c1,0,-5,-4,12*,2,1,-3,-3
CC1(C)Cc2cccc(OCC(=O)Nc3cccnc3Cl)c2O1,0,1,-6,16*,-10,3,-3,3
CCOc1ccc(NCC(=O)N/N=C/C=C/c2ccccc2)cc1,0,8,-11,-1,1,-10,x,x
SMILES,Hsp70 act,PP1 counter,RBBP9 inh,PP5 primary,PKD1 inh,p97 inhibitor,PP5 conf,PP1 inh counter
Nc1ccc(N=Nc2ccccc2O)c(N)c1,x,-11,x,12*,x,x,1,-2
O=C(NCc1cccnc1)c1sc2ccccc2c1Cl,0,-1,4,1,6,1,x,x
CCNC(=S)NS(=O)(=O)c1ccc(CC)cc1,0,-1,-2,10.0*,-12,3,-3,-2
Clc1cccc(OCCCCCN2CCOCC2)c1,x,-1,x,10*,x,x,-5,-5
COCCOC(=O)c1c(C)oc2ccc(OC(=O)c3cccs3)cc12,0,-1,2,10*,-6,-2,-3,-3
COc1ccc(S(=O)(=O)N2CCC(C(=O)NCc3cccc(OC)c3)CC2)cc1,0,0,-5,0,-1,2,x,x
COc1cccc(C(=O)OCC(=O)NCCc2ccccc2)c1OC,0,-4,-10,-3,3,4,x,x
O=C(ON=C1CCN(c2ccc([N+](=O)[O-])cc2)CC1)c1ccccc1,0,2,-4,9.7*,1,2,-3,-1
COc1cccc(CSCC(=O)NCCc2ccccc2)c1OC,x,-5,x,10*,x,x,-5,-5
COc1ccc(C)cc1NS(=O)(=O)c1ccc2c(c1)oc(=O)n2C,x,0,x,0,x,x,x,x
Nc1ccccc1C(=O)N1CCc2ccccc21,x,3,x,10*,x,x,-3,-4
CC1=NN(c2ccccc2)C(=O)/C1=C\C=C1/N(C)c2ccccc2C1(C)C,0,9,7,10*,-3,-3,9,7
COc1ccc(-c2cc(C(=O)OCC(=O)NC(C)C)c3ccccc3n2)cc1,0,0,-8,-1,-9,-4,x,x
Nc1cc2nsnc2cc1Br,0,5,-4,11*,18,43*,49*,1
Cc1ccc(N(C(=O)CNC(=O)c2ccco2)C(C(=O)NC2CCCC2)c2ccncc2)cc1F (stereo unspecified),x,3,x,1,x,x,x,x
Cc1ccc2[nH]c(=O)c(CN(Cc3ccco3)S(=O)(=O)c3c(C)ccc4nsnc34)cc2c1,0,-1,-6,1,-3,-1,x,x
CCCCCNC(=O)CC1Nc2c3ccccc3nc(=S)n2C1=O (stereo unspecified),0,-2,-1,9.9*,-8,3,-5,-4
O=C(COc1ccc(C(=O)O)cc1)Nc1cccc(C(F)(F)F)c1,0,1,-9,1,-2,0,x,x
Nc1cccc2nsnc12,x,-2,-3,1,x,6,x,x
O=C(Nc1ccccc1)Nc1cccc(C(F)(F)F)c1,0,-4,-14,5,-10,-3,x,x
Cc1[nH]c2ccccc2c1C(C#N)(C#N)C1C(=O)c2ccccc2C1=O,x,7,-3,21*,x,1,8,1
COc1ccc2[nH]c(=O)c(CN(Cc3cccs3)S(=O)(=O)c3c(C)ccc4nsnc34)cc2c1,0,0,1,9.8*,-9,8,1,2
CC(C)COC(=O)N1CC(O)CC1C(=O)O (stereo unspecified),0,-10,-3,11*,-13,3,-1,-2
CCOc1ccc(N2C(=O)CC(Sc3nc(-c4cccs4)cc(C(F)(F)F)c3C#N)C2=O)cc1 (stereo unspecified),0,0,-7,5,-12,0,x,x
